# Key:
# Type in all cases: functional
# Mus musculus [1] = assay: BDF1 male mice were administered with 200 mg/kg po and percent change in iron levels was determined in spleen
# Summary of the method: (§1)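 Hypertransfused male BDF1 mice (canine red cells, washed and heated at 50 °C for 30 min) were dosed orally for 7 days with compound in distilled water or a fine suspension with Polysorbate 80 (2% final). Daily group urine and pooled feces (1 N HCl digest, 90 °C, 30 min, triplicate) were collected, and liver and spleen were homogenized. Iron was measured by atomic absorption and reported as % change vs transfused control.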
# Mus musculus [2] = assay: BDF1 male mice were administered with 200 mg/kg po and percent change in iron levels was determined in Feces; summary of the method: as §1
# Mus musculus [3] = assay: BDF1 male mice were administered with 200 mg/kg po and percent change in iron levels was determined in Liver; summary of the method: as §1
# Mus musculus [4] = assay: BDF1 male mice were administered with the compound and number of survivors was determined at a dose 200 mg/kg po
# Summary of the method: (§2)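 Male BDF1 mice were iron-loaded by transfusion of canine red cells. The cells were heparinised, washed twice in isotonic saline and heated at 50 °C for 30 min. Dosing started two days after the last transfusion, once daily for 7 consecutive days. Compounds were given in distilled water or as a fine aqueous suspension with Polysorbate 80 (2% final). Toxic signs were recorded daily and survivors counted per group.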
# Mus musculus [5] = assay: BDF1 male mice were administered with 200 mg/kg poand percent change in iron levels was determined in Urine; summary of the method: as §1
# Mus musculus [6] = assay: BDF1 male mice were administered with 250 mg/kg intraperitoneally and percent change in iron levels was determined in Feces; conditions: route intraperitoneal
# Summary of the method: (§3)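 Male BDF1 mice were hypertransfused with washed, heat-treated (50 °C, 30 min) canine red cells. Starting 2 days after the last transfusion, they received one ip injection daily for 7 days, in distilled water or an aqueous suspension with Polysorbate 80 (2% final). Group urine was collected every 24 h. Feces were digested in 1 N HCl (90 °C, 30 min, triplicate). Liver and spleen were homogenized. Iron was measured by atomic absorption and reported as % change vs transfused controls.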
# Mus musculus [7] = assay: BDF1 male mice were administered with 250 mg/kg intraperitoneally and percent change in iron levels was determined in Spleen; conditions: route intraperitoneal; summary of the method: as §3
# Mus musculus [8] = assay: BDF1 male mice were administered with 250 mg/kg intraperitoneally and number of survivors was determined out of 240 tested; conditions: route intraperitoneal; summary of the method: as §2
# Mus musculus [9] = assay: BDF1 male mice were administered with 250 mg/kg intraperitoneally and percent change in iron levels was determined in Urine; conditions: route intraperitoneal; summary of the method: as §3
# Mus musculus [10] = assay: BDF1 male mice were administered with 250 mg/kg intraperitoneally and percent change in iron levels was determined in Liver; conditions: route intraperitoneal; summary of the method: as §3
smiles,measurement,setting,value
CC(=O)Oc1ccccc1CN(CCN(CC(=O)OC(C)(C)C)Cc1ccccc1OC(C)=O)CC(=O)OC(C)(C)C,Iron change,Mus musculus [1],-6%
same,Iron change,Mus musculus [2],-1%
same,Iron change,Mus musculus [3],16%
same,No. of survivors,Mus musculus [4],10
same,Iron change,Mus musculus [5],-4%
CC(=O)N(O)CCCCCNC(=O)CCC(=O)N(O)CCCCCNC(=O)CCC(=O)N(O)CCCCCN [DEFEROXAMINE],Iron change,Mus musculus [6],7%
same,Iron change,Mus musculus [7],2%
same,No. of survivors,Mus musculus [8],240
same,Iron change,Mus musculus [9],270%
same,Iron change,Mus musculus [10],-24%

# — ChEMBL document CHEMBL1123309, “Esters and lactones of phenolic amino carboxylic acids: prodrugs for iron chelation” (J Med Chem, 1986)
